Test results: ChEMBL document CHEMBL3351394 (J Med Chem, 2014)
Active and inactive are the calls of the source. The calls are words filed in the database; no cut-off is given here.

The molecules below were run against T1, Bile acid receptor (Homo sapiens, UniProt Q96RI1) (assay: Antagonist activity at human FXR expressed in human HeLa cells assessed as inhibition of receptor activation by BSEP promoter-driven firefly luciferase reporter gene assay). Details: not given.
T1 sequence (Q96RI1 whole entry): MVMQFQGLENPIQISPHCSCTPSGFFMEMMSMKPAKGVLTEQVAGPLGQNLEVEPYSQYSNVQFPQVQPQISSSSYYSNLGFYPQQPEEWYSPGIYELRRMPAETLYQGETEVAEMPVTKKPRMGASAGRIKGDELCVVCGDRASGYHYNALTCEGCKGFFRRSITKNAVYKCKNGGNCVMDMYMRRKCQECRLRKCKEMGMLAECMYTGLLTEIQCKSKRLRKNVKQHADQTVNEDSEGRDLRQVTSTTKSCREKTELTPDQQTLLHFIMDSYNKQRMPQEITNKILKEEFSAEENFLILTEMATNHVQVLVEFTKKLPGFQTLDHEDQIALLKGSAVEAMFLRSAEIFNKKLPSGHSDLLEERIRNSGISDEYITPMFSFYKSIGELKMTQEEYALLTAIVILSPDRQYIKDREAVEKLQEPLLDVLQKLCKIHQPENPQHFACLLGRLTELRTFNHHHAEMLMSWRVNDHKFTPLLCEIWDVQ
Format: cell-based
How it was run: (§1)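 HeLa cells were calcium-phosphate transfected with pcDNA3-hFXR, pSG5-hRXR, a BSEP-promoter firefly luciferase (BSEP-pGL3) and pRL-SV40, then kept in 0.5% charcoal-stripped FCS. 24 h post-transfection, compound in 0.1% DMSO was added for 24 h; in antagonist mode it was given in competition with GW4064. Dual-luciferase firefly/renilla RLU gave fold over untreated and activity relative to 3 μM GW4064. Triplicate wells, ≥3 independent runs.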
For `COc1ccc(NC(=O)c2ccc(C(C)(C)C)cc2)c(C(=O)Nc2cccc(C(=O)O)c2)c1`, the IC50 was 15100 nM.
`CC(C)(C)c1ccc(C(=O)Nc2ccc(Cl)cc2C(=O)Nc2cccc(C(=O)O)c2)cc1` was tested, and the IC50 was 12300 nM.

These molecules were tested against T1, Bile acid receptor (assay: Agonist activity at human FXR expressed in human HeLa cells assessed as receptor activation by BSEP promoter-driven firefly luciferase reporter gene assay). Details: hela.
Format: cell-based
With `CC(C)(C)c1ccc(NC(=O)c2ccccc2NC(=O)c2cccc(C(=O)O)c2)cc1` the EC50 was “Not Active”.

Same assay, conditions: read-out: EC50
Work on `Cc1ccc(NC(=O)c2ccccc2NC(=O)c2ccc(C(C)(C)C)cc2)cc1C(=O)O` yielded an EC50 of 45 nM.
For `CC(C)(C)c1ccc(C(=O)Nc2ccccc2C(=O)Nc2cccc(C(N)=O)c2)cc1`, the EC50 was 74 nM.
`CC(C)(C)c1ccc(C(=O)Nc2ccccc2C(=O)Nc2cc(C(=O)O)ccc2Cl)cc1` was tested, and the EC50 was 1100 nM.
In the case of `O=C(O)c1cccc(NC(=O)c2ccccc2NC(=O)c2ccc(C(F)(F)F)c(F)c2)c1`, the EC50 is reported as 5000 nM.
In the case of `Cc1ccc(C(=O)Nc2ccc(C)c(C(=O)O)c2)c(NC(=O)c2ccc(C(C)(C)C)cc2)c1`, the EC50 is reported as 43 nM.
`CC(C)(C)c1ccc(C(=O)Nc2cc(Cl)ccc2C(=O)Nc2cccc(C(=O)O)c2)cc1` showed an EC50 of 47 nM.
In the case of `COc1ccc(NC(=O)c2ccccc2NC(=O)c2ccc(C(C)(C)C)cc2)cc1OC`, the EC50 is reported as 71 nM.
`CC(C)(C)c1ccc(C(=O)Nc2ccccc2C(=O)Nc2cccc(CC(=O)O)c2)cc1` was tested, and the EC50 was 420 nM.
`Cc1ccc(NC(=O)c2ccc(Cl)cc2NC(=O)c2ccc(C(C)(C)C)cc2)cc1C(=O)O` was tested, and the EC50 was 110 nM.
For `COc1ccc(NC(=O)c2ccccc2NC(=O)c2ccc(C(C)(C)C)cc2)cc1C(=O)O`, the EC50 was 47 nM.
`CC(C)(C)c1ccc(C(=O)Nc2ccccc2C(=O)Nc2cc(C(=O)O)ccc2F)cc1` was tested, and the EC50 was 480 nM.
`COc1ccc(C(=O)O)cc1NC(=O)c1ccccc1NC(=O)c1ccc(C(C)(C)C)cc1` gave an EC50 of 4700 nM.
`Cc1c(NC(=O)c2ccccc2NC(=O)c2ccc(C(C)(C)C)cc2)cccc1C(=O)O` gave an EC50 of 42 nM.
For `COc1cccc(NC(=O)c2ccccc2NC(=O)c2ccc(C(C)(C)C)cc2)c1`, the EC50 was 380 nM.
For `CC(C)(C)c1ccc(C(=O)Nc2ccccc2C(=O)Nc2cccc(C(=O)O)c2)cc1`, the EC50 was 280 nM.
For `CC(C)(C)c1ccc(C(=O)Nc2ccccc2C(=O)Nc2cccc(-c3nnn[nH]3)c2)cc1`, the EC50 was 2900 nM.
For `CC(C)(C)c1ccc(C(=O)Nc2cc(Br)ccc2C(=O)Nc2cccc(C(=O)O)c2)cc1`, the EC50 was 48 nM.
In the case of `O=C(O)c1cccc(NC(=O)c2ccccc2NC(=O)c2ccc(Br)cc2)c1`, the EC50 is reported as 3700 nM.
Molecule `CC(=O)c1cccc(NC(=O)c2ccccc2NC(=O)c2ccc(C(C)(C)C)cc2)c1` has an EC50 of 480 nM.
With `CC(C)(C)c1ccc(C(=O)Nc2ccccc2C(=O)Nc2ccc(Cl)c(C(=O)O)c2)cc1` the EC50 was 280 nM.
`O=C(O)c1cccc(NC(=O)c2ccccc2NC(=O)c2ccc3c(c2)OCCO3)c1` gave an EC50 of 4900 nM.
`Cc1ccc(C(=O)Nc2cccc(C(=O)O)c2)c(NC(=O)c2ccc(C(C)(C)C)cc2)c1` was tested, and the EC50 was 61 nM.
For `CC(C)(C)c1ccc(C(=O)Nc2ccccc2C(=O)Nc2ccc(Br)c(C(=O)O)c2)cc1`, the EC50 was 150 nM.
`CC(C)(C)c1ccc(C(=O)Nc2ccccc2C(=O)Nc2cccc(C#N)c2)cc1` was tested, and the EC50 was 230 nM.
Molecule `CSc1cccc(NC(=O)c2ccccc2NC(=O)c2ccc(C(C)(C)C)cc2)c1` has an EC50 of 200 nM.
In the case of `CC(C)(C)c1ccc(C(=O)Nc2ccccc2C(=O)Nc2cccc(CCC(=O)O)c2)cc1`, the EC50 is reported as 64 nM.
`O=C(O)c1cccc(NC(=O)c2ccccc2NC(=O)c2ccc(C(F)(F)F)cc2)c1` showed an EC50 of 6900 nM.
Molecule `COc1ccc(C(=O)Nc2ccc(C)c(C(=O)O)c2)c(NC(=O)c2ccc(C(C)(C)C)cc2)c1` has an EC50 of 87 nM.
`O=C(O)c1cccc(NC(=O)c2ccccc2NC(=O)c2ccc3c(c2)OCO3)c1` was tested, and the EC50 was 10000 nM.
In the case of `O=C(/C=C/c1ccccc1)Nc1ccccc1C(=O)Nc1cccc(C(=O)O)c1`, the EC50 is reported as 5200 nM.

Each molecule was assayed against T2, Bile acid receptor (Homo sapiens) (UniProt Q96RI1) (assay: Agonist activity at human FXR expressed in human HeLa cells assessed as receptor activation at 30 uM by BSEP promoter-driven firefly luciferase reporter gene assay relative to 3 uM GW4064). Details: not given.
T2 sequence (whole entry): T1 sequence (Q96RI1 whole entry)
Format: cell-based
How it was run: as §1
`COc1ccc(NC(=O)c2ccc(C(C)(C)C)cc2)c(C(=O)Nc2cccc(C(=O)O)c2)c1` was tested, and the Activity was “inactive”.
`COc1cc(NC(=O)c2ccccc2NC(=O)c2ccc(C(C)(C)C)cc2)cc(OC)c1OC` was tested, and the Activity was “inactive”.
With `CC(C)(C)c1ccc(C(=O)Nc2cc([N+](=O)[O-])ccc2C(=O)Nc2cccc(C(=O)O)c2)cc1` the Activity was “inactive”.
`CC(C)(C)c1ccc(C(=O)Nc2ccccc2C(=O)Nc2ccc([N+](=O)[O-])c(C(=O)O)c2)cc1` was tested, and the Activity was “inactive”.
`O=C(Cc1ccccc1)Nc1ccccc1C(=O)Nc1cccc(C(=O)O)c1` was tested, and the Activity was “inactive”.
With `O=C(O)c1cccc(NC(=O)c2ccccc2NC(=O)c2cc(C(F)(F)F)cc(C(F)(F)F)c2)c1` the Activity was “inactive”.
`Nc1ccccc1C(=O)Nc1cccc(C(=O)O)c1` was tested, and the Activity was “inactive”.
With `CC(C)(C)c1ccc(C(=O)Nc2cccc(Cl)c2C(=O)Nc2cccc(C(=O)O)c2)cc1` the Activity was “inactive”.
In the case of `Cc1ccc(C(=O)O)cc1NC(=O)c1ccccc1NC(=O)c1ccc(C(C)(C)C)cc1`, the Activity is reported as “inactive”.
With `CC(C)(C)c1ccc(C(=O)Nc2c(Cl)cccc2C(=O)Nc2cccc(C(=O)O)c2)cc1` the Activity was “inactive”.

What follows are molecules tested against T2, Bile acid receptor (Homo sapiens) (assay: Antagonist activity at human FXR expressed in human HeLa cells assessed as inhibition of receptor activation by BSEP promoter-driven firefly luciferase reporter gene assay relative to untreated control). Details: concentration not given here.
Format: cell-based
How it was run: as §1
`COc1ccc(NC(=O)c2ccc(C(C)(C)C)cc2)c(C(=O)Nc2cccc(C(=O)O)c2)c1` was tested, and the inhibition was 10%.
Molecule `CC(C)(C)c1ccc(C(=O)Nc2ccc(Cl)cc2C(=O)Nc2cccc(C(=O)O)c2)cc1` has an inhibition of 15%.

Each molecule was assayed against T2, Bile acid receptor (Homo sapiens) (assay: Agonist activity at FXR in human HepG2 cells assessed as induction of BSEP mrNA expression at 3 uM by quantitative PCR method). Details: not given.
Format: cell-based
How it was run: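 HepG2 cells were seeded at 2 × 10⁶ per well. After 24 h they were switched to MEM with 1% charcoal-stripped FCS, and 24 h later dosed with compound (0.1, 0.3, 1, 3, 10 μM; 0.1% DMSO final) for 24 h. Total RNA was reverse transcribed and analysed by qPCR, GAPDH-normalized, ΔΔCt method. Samples were run in duplicate in ≥4 independent experiments.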
For `CC(C)c1onc(-c2c(Cl)cccc2Cl)c1COc1ccc(/C=C/c2cccc(C(=O)O)c2)c(Cl)c1`, the Activity was 1520%.
